Measurements reported in publication PMC7442691 (Nature chemical biology, 2020).

How the values were obtained:
[1] = tested on: PATU-8988T C1 (Pin1 WT) and C2 (Pin1 KO); assay: Cell viability, dose series in 2D monolayer, C1 vs C2; assay type: cell-based, human; conditions: juglone 4 days, KPT-6566 3 days
Pin1 = Pin1 (Homo sapiens, UniProt Q13526); assay: Cellular target engagement, live cell competition with BJP-DTB; assay type: cell-based; conditions: PATU-8988T cells, 5 h treatment
Outline: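 PATU-8988T, PC3 or MDA-MB-468 cells (2.5 million per 10 cm plate) were dosed next day with test compound, either as a concentration series for 5 h or at 5 μM over time. Cells were PBS-washed, scraped and lysed (HEPES pH 7.4, NP-40, TCEP, protease inhibitors). Lysate (500 μg protein) took desthiobiotin-tagged probe at 4°C, then streptavidin agarose for 1 h at 4°C. Washed beads were boiled in LDS for immunoblotting.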

FKBP12^F36V-Pin1 = assay: dTAG degradation of FKBP12F36V-Pin1 by immunoblot; assay type: cell-based, human; conditions: for rescue of dTAG-13 degradation by pretreatment: 2 h pretreatment, then 5 h dTAG-13 500 nM
[2] = tested on: PATU-8988T FKBP12^F36V-KRAS^G12V; KRAS^−/− clone; assay: Viability with FKBP12F36V-KRASG12V degradation, 4 days; assay type: cell-based, human; conditions: 4-day treatment; dTAG-13 100 nM, BJP-06-005-3 5 μM
Outline: (§1)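 Cells seeded at 100 per well in 96-well plates, one plate per time point, and dosed the day after plating with DMSO, test compound or dTAG-13 at 37°C, 5% CO2. Medium and compound were renewed every 48 h, with Dox 100 ng/mL added for inducible C2 cells. CellTiter-Glo luminescence was normalised to a Day 0 plate read before dosing. At least n = 3 biological replicates.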

[3] = tested on: PATU-8988T cells (parental, C1, C2 and transduced C2); assay: Cell viability, growth over time in 2D-adherent monolayer; assay type: cell-based, human
Outline: as §1

[4] = tested on: phospho-CDK1 Tyr15, c-Myc, β-Catenin, NFkB p65; assay: Inhibitor effects on Pin1 downstream signaling; assay type: cell-based, human; conditions: C2 + FKBP12F36V-Pin1 cells, 5 h
Outline: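 Cells seeded at 100,000 per 6-well well, treated next day with DMSO, test compound, dTAG-13 or Dox, then lysed in RIPA with protease/phosphatase inhibitors for western blotting. For fractionation, 2 million cells per 10 cm plate were treated 5.5 h, trypsinised and split by nuclear/cytoplasmic extraction kit. For Wnt3a arms, cells had 4 h compound, then Wnt3a (50 ng/mL) for 4 more hours.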

[5] = C2 + FKBP12F36V-Pin1 cells, 5 h

Chain of Pin1 (Q13526 whole entry): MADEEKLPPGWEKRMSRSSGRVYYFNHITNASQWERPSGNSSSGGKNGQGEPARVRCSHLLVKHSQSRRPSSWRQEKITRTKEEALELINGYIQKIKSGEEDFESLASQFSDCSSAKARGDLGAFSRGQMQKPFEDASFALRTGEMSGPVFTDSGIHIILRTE

CC(C)(C)c1ccc(S(=O)(=O)N=C2C=C(SCC(=O)O)C(=O)c3ccccc32)cc1 [KPT-6566]
anti-proliferative effects, C1 versus C2 [1]: identical anti-proliferative effects in C1 and C2 | competition with BJP-DTB for cellular Pin1 (Pin1): unable to validate that KPT-6566 engages cellular Pin1

CC(C)C[C@H](NC(=O)[C@H](CCc1ccccc1)NC(=O)CN1CCOCC1)C(=O)N[C@@H](Cc1ccccc1)C(=O)N[C@@H](CC(C)C)C(=O)[C@@]1(C)CO1 [carfilzomib]
rescue of dTAG-13 degradation by pretreatment (FKBP12^F36V-Pin1): degradation was rescued upon pretreatment

CC[C@H](C(=O)N1CCCC[C@H]1C(=O)O[C@H](CCc1ccc(OC)c(OC)c1)c1ccccc1OCC(=O)NCCCCCCOc1cccc2c1C(=O)N(C1CCC(=O)NC1=O)C2=O)c1cc(OC)c(OC)c(OC)c1 (stereo partly drawn) [dTAG-13]
cell viability [2]: modest viability effects | cell proliferation ([3]; C2 + FKBP12F36V-Pin1, 2.5 μM): not at 2.5 μM | cell proliferation ([3]; C2 + FKBP12F36V-Pin1, 100 or 500 nM): diminished cell proliferation after 6–8 days | phospho-CDK1 Tyr15 [4]: also increased phospho-CDK1 Tyr15 | time to degradation (FKBP12^F36V-Pin1; 500 nM dTAG-13): 2 to 4 h | concentration at which hook effect apparent (FKBP12^F36V-Pin1; [5]): 1 µM | concentration of maximal degradation (FKBP12^F36V-Pin1; [5]): 100 to 500 nM

NS(=O)(=O)OC[C@@H]1C[C@@H](n2ccc3c(N[C@H]4CCc5ccccc54)ncnc32)C[C@@H]1O [MLN4924]
rescue of dTAG-13 degradation by pretreatment (FKBP12^F36V-Pin1): degradation was rescued upon pretreatment

O=C1C=CC(=O)c2c(O)cccc21 [juglone]
anti-proliferative effects, C1 versus C2 [1]: identical anti-proliferative effects in C1 and C2
